Source: ChEMBL document CHEMBL1148377, “Identification of novel binding interactions in the development of potent, selective 2-naphthamidine inhibitors of urokinase. Synthesis, structural analysis, and SAR of N-phenyl amide 6-substitution” (J Med Chem, 2004)

What was measured:
Plasma kallikrein = Plasma kallikrein (Homo sapiens, UniProt P03952); assay: Binding affinity against human plasma kallikrein.; format: cell-free
Summary of the method: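 Enzyme: human plasma kallikrein at 100 ng/mL. Substrate: S-2302 (H-D-Pro-Phe-Arg-pNA) at 330 μM. Conditions were pH 7.4, 50 mM Tris/0.15 M NaCl/0.5% Pluronic F-68, with compounds from DMSO at 0.01–250 μM. Substrate addition started each reaction, followed by pNA release at 405 nm over 15 min. Ki was calculated from rate-based percent inhibition using previously established Km.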

Plasminogen = Plasminogen (Homo sapiens, UniProt P00747); assay: Binding affinity towards human plasmin.
Summary of the method: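 Uses human plasmin at 18 nM with S-2251 (H-D-Val-Leu-Lys-pNA) at 360 μM. The buffer was 50 mM Tris/0.15 M NaCl + 0.5% Pluronic F-68, pH 7.4, and compounds were added in DMSO at 0.01–250 μM. After substrate start, absorbance at 405 nm was tracked for 15 min. Percent inhibition came from rates, and Ki from percent inhibition with established Km values.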

Prothrombin = Prothrombin (Homo sapiens, UniProt P00734); assay: Binding affinity against human alpha thrombin.
[1] = molecular target: Tissue-type plasminogen activator (Homo sapiens, UniProt P00750); assay: Binding affinity towards human Tissue type plasminogen activator.
Summary of the method: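 Human tPA (1 μg/mL) was run against S-2288 (H-D-Ile-Pro-Arg-pNA) at 1350 μM in Tris 50 mM/NaCl 0.15 M/0.5% Pluronic F-68 buffer at pH 7.4. Test agents in DMSO spanned 0.01–250 μM. Substrate addition began the reaction, and p-nitroaniline formation at 405 nm was followed for 15 min. Ki derived from percent inhibition and previously determined Km.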

[2] = molecular target: Urokinase-type plasminogen activator (Homo sapiens, UniProt P00749)

Chain of Tissue-type plasminogen activator (P00750 whole entry): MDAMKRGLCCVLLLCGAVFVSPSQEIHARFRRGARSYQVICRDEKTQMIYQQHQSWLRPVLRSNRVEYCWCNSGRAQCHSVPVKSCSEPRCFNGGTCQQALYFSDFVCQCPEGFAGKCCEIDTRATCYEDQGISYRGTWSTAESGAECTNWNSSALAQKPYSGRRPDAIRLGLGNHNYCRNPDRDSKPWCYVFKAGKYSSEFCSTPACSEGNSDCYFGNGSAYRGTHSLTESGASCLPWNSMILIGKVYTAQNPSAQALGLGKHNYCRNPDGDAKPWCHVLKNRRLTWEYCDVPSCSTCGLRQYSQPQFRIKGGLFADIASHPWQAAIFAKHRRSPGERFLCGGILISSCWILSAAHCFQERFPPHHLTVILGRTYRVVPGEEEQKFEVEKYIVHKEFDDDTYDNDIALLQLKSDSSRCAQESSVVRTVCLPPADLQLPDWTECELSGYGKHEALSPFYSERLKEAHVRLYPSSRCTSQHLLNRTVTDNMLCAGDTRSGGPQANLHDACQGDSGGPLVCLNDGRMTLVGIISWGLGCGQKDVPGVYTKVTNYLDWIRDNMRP
Chain of Plasma kallikrein (P03952 20-390 limits assumed): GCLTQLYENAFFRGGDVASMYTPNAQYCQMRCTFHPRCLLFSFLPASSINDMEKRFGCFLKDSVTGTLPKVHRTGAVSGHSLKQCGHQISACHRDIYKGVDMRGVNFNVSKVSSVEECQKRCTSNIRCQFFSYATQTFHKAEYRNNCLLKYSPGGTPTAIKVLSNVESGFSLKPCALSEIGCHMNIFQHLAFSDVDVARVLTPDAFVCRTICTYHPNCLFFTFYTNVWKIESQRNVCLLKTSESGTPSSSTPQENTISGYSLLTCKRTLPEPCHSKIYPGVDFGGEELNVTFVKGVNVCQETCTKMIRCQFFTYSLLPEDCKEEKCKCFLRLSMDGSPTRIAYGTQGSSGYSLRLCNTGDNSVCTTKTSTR
Chain of Plasma kallikrein (P03952 391-638 limits assumed): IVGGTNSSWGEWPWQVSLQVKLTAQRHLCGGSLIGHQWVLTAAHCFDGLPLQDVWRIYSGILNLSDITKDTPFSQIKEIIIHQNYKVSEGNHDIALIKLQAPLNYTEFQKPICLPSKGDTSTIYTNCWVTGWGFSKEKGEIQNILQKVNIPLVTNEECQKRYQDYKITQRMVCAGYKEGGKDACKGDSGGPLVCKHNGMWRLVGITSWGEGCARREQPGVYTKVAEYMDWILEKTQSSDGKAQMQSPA
Chain of Plasminogen (P00747 97-580 limits assumed): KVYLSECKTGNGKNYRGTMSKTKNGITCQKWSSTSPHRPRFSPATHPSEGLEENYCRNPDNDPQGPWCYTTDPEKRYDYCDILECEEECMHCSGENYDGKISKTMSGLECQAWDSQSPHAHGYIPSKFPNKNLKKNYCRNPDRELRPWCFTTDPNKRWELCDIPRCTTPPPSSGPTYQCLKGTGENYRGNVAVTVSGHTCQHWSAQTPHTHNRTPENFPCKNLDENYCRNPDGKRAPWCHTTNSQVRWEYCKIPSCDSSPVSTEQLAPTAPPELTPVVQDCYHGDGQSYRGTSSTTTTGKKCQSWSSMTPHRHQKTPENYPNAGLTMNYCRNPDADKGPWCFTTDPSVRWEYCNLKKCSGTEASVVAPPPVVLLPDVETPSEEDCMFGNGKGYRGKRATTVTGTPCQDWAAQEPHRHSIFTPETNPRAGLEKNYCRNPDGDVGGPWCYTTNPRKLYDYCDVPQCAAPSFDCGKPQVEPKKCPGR
Chain of Plasminogen (P00747 581-810 limits assumed): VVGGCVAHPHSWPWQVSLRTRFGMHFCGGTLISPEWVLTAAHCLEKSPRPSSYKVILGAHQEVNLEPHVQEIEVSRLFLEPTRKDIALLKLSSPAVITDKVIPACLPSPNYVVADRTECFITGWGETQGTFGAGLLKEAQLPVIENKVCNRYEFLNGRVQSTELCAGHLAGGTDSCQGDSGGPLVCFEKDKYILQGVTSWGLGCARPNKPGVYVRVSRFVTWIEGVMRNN

Structure (SMILES)	Ki (Plasma kallikrein) [nM]	Ki (Plasminogen) [nM]	Ki (Prothrombin) [nM]	Ki [1] [nM]	Ki [2] [nM]
N#Cc1ccc2cc(NC(=O)c3ccccc3)ccc2c1	8000	5560	17600	> 100000	–
CC(C)Oc1cccc(NC(=O)c2ccc3cc(C(=N)N)ccc3c2)c1	1370	554	3490	2370	–
CCOc1cccc(NC(=O)c2ccc3cc(C(=N)N)ccc3c2)c1	–	–	–	–	82
CC(C)C1NCCc2ccc(NC(=O)c3ccc4cc(C(=N)N)ccc4c3)cc21 (stereo not drawn)	230	631	5720	1120	–
N=C(N)c1ccc2cc(C(=O)Nc3cccc(OC4CCCC4)c3)ccc2c1	2720	498	5580	3390	–
N=C(N)c1ccc2cc(C(=O)Nc3ccc(CO)cc3)ccc2c1	2570	3820	35100	8350	–
CNC(=O)c1ccc2cc(C(=N)N)ccc2c1	–	–	–	–	8700
N=C(N)c1ccc2cc(C(=O)Nc3ccc(C(N)=O)cc3)ccc2c1	2430	1970	2350	> 100000	326
CC(C)CC1NCCc2ccc(NC(=O)c3ccc4cc(C(=N)N)ccc4c3)cc21 (stereo not drawn)	1350	1190	7310	> 50000	123
CN(C(=O)c1ccc2cc(C(=N)N)ccc2c1)c1ccccc1	–	–	–	–	15500
CCC(CC)Oc1cccc(NC(=O)c2ccc3cc(C(=N)N)ccc3c2)c1	–	–	–	–	104
CCc1ccc(NC(=O)c2ccc3cc(C(=N)N)ccc3c2)cc1	18100	3870	43700	83900	736
CC(C)Oc1cc(NC(=O)c2ccc3cc(C(=N)N)ccc3c2)cc(OC(C)C)c1	4300	1060	21700	790	28
N=C(N)c1ccc2cc(C(=O)Nc3ccc4c(c3)C(C3CCCC3)=NCC4)ccc2c1	849	765	5310	3130	35.5
CC(C)C1=NCCc2ccc(NC(=O)c3ccc4cc(C(=N)N)ccc4c3)cc21	436	768	4990	1840	–
CCC1CNCc2ccc(NC(=O)c3ccc4cc(C(=N)N)ccc4c3)cc21 (stereo not drawn)	145	1120	6440	1650	–
N=C(N)c1ccc2ccccc2c1	22500	51300	–	> 100000	5910
CC(C)Oc1cc(NC(=O)c2ccc3cc(C(=N)N)ccc3c2)cc(OC2CCCC2)c1	3330	966	21600	844	22
N=C(N)c1ccc2cc(C(=O)Nc3ccccc3)ccc2c1	2500	1950	5640	31800	–
COc1cc(NC(=O)c2ccc3cc(C(=N)N)ccc3c2)cc(OC)c1	–	–	–	–	139
N=C(N)c1ccc2cc(C(=O)Nc3cccc(CC4CCCC4)c3)ccc2c1	–	–	–	–	167
CC(C)CC1=NCCc2ccc(NC(=O)c3ccc4cc(C(=N)N)ccc4c3)cc21	–	–	–	–	161
N=C(N)c1ccc2cc(C(=O)Nc3cccc(Oc4ccccc4)c3)ccc2c1	–	–	–	–	517
[H]/N=C(\N)c1ccc2cc(C(=O)Nc3ccc(CN)cc3)ccc2c1	7170	16000	> 100000	58400	–
N=C(N)c1ccc2cc(C(=O)Nc3ccc4c(c3)C(C3CCCC3)NCC4)ccc2c1 (stereo not drawn)	400	833	10200	3950	26.5
N=C(N)c1ccc2cc(C(=O)Nc3ccc4c(c3)CCNC4)ccc2c1	112	1030	6920	2320	–
COc1cccc(NC(=O)c2ccc3cc(C(=N)N)ccc3c2)c1	–	–	–	–	233
